Results gathered from unrelated publications.
Compare with care: the assays were run in different laboratories.

| SMILES | cell line | effect on | technique | concentration | time | measurement | result |
| --- | --- | --- | --- | --- | --- | --- | --- |
| CC(C)OC(=O)C(n1cccn1)n1cccn1 | A-431 | cell growth or viability | MTT | – | 72 h | IC50 | > 50000 nM |
| CCOC(=O)c1nn(-c2cccc(Cl)c2)/c(=N/N=C(\C)c2ccc(NC(=O)c3ccccc3)cc2)s1 | HepG2 | cell growth or viability | MTT | 0.156 µM | – | viability | 25.9% |
| CNc1ncc2c(/C=C/C(=O)N3CCC(OC)CC3)nn(Cc3ccccc3C)c2n1 | OE33 | cell growth or viability | resazurin | – | 5 days | EC50 | 7.84 µM |
| CC(C)(C)c1cnc(CSc2cnc(NC(=O)C3CCN(CCCCCCCCSc4cccc5c4CN(C4CCC(=O)NC4=O)C5=O)CC3)s2)o1 (stereo not shown) | HH | cell growth or viability | trypan blue | – | 48 h | IC50 | 114 nM |
| CN(C)C1CCCN(C(=O)/C=C/c2nn(CC3CCCC3)c3ncnc(N)c23)C1 (stereo not shown) | OE33 | cell growth or viability | resazurin | – | 5 days | EC50 | > 30 µM |
| O=C(Nc1ccc(C(F)(F)F)cc1)Nc1cccc(Br)c1 | LAD2 | degranulation | – | – | – | IC50 | 1240 nM |
| Nc1ncnc2c1c(/C=C/C(=O)N1CCC(CCO)CC1)nn2CC1CCCC1 | OE33 | cell growth or viability | resazurin | – | 5 days | EC50 | > 30 µM |
| CC(=NNC(=O)c1cccnc1)c1ccc(Nc2nnc(-c3ccc(Cl)cc3)c3ccccc23)cc1 | HepG2 | cell growth or viability | MTT | 10 µM | – | cell death | 96.8% |
| CC(C)(C)c1cnc(CSc2cnc(NC(=O)C3CCN(CCCCCCCSc4cccc5c4C(=O)N(C4CCC(=O)NC4=O)C5=O)CC3)s2)o1 (stereo not shown) | HH | cell growth or viability | CCK-8 | 50 nM | – | viability | 96% |
| O=C(Nc1ccccc1)Nc1ccc(Oc2nnc(-c3ccc(Cl)cc3)c3ccccc23)cc1 | HepG2 | cell growth or viability | MTT | 0.312 µM | – | cell death | 93% |
| CNc1ncc2c(/C=C/C(=O)N3CCC(COC)CC3)nn(Cc3cccc(C)c3)c2n1 | OE33 | cell growth or viability | resazurin | – | 5 days | EC50 | > 30 µM |
| CC(=O)c1nn(-c2ccccc2Cl)/c(=N/N=C(\C)c2ccc(NC(=O)c3ccccc3)cc2)s1 | HepG2 | cell growth or viability | MTT | 0.625 µM | – | viability | 5.95% |
| CC(=O)Nc1ccc(Oc2nnc(-c3ccc(Cl)cc3)c3ccccc23)cc1 | HepG2 | cell growth or viability | MTT | 1.25 µM | – | cell death | 92.9% |
| C=CC(=O)NC1CCN(c2ncc3ncnc(Nc4ccc(Oc5ccc6c(c5)ncn6C)c(C)c4)c3n2)CC1 | SW 1116 | cell growth or viability | – | – | – | EC50 | 0.0152 µM |
| CC(=NNC(=O)c1ccccc1Br)c1ccc(Nc2nnc(-c3ccc(Cl)cc3)c3ccccc23)cc1 | HepG2 | cell growth or viability | MTT | 0.312 µM | – | cell death | 14.6% |
| O=C(Nc1ccc(C(F)(F)F)cc1)Nc1cccc([N+](=O)[O-])c1 | LAD2 | degranulation | – | – | – | IC50 | 370 nM |

| SMILES | cell line | effect on | technique | concentration | time | measurement | result |
| --- | --- | --- | --- | --- | --- | --- | --- |
| CC(C)(C)c1cnc(CSc2cnc(NC(=O)C3CCN(CCCCSc4cccc5c4C(=O)N(C4CCC(=O)NC4=O)C5=O)CC3)s2)o1 (stereo not shown) | HH | cell growth or viability | CCK-8 | 10 nM | – | viability | 105% |
| O=C(Nc1ccc(Oc2nnc(-c3ccc(Cl)cc3)c3ccccc23)cc1)c1cccc([N+](=O)[O-])c1 | HepG2 | cell growth or viability | MTT | 0.625 µM | – | cell death | 32.3% |
| C[C@H]1Oc2cc(cnc2N)-c2c(nn(C)c2C#N)CN(C)C(=O)c2ccc(F)cc21 | A-431 | cell growth or viability | – | – | – | IC50 | > 10000 nM |
| O=C(Nc1ccccc1)Nc1cccc(Br)c1 | LAD2 | degranulation | – | – | – | IC50 | 22100 nM |
| CCOC(=O)c1nn(-c2cccc(Cl)c2)/c(=N/N=C(\C)c2ccc(NC(=O)c3ccc(Cl)cc3)cc2)s1 | HepG2 | cell growth or viability | MTT | 5 µM | – | viability | 2.59% |
| CNc1ncc2c(/C=C/C(=O)N3CCCCC3)nn(CC3CCCC3)c2n1 | OE33 | cell growth or viability | resazurin | – | 5 days | EC50 | > 30 µM |
| CC(C)(C)c1cnc(CSc2cnc(NC(=O)C3CCN(C(=O)CCCSc4cccc5c4C(=O)N(C4CCC(=O)NC4=O)C5=O)CC3)s2)o1 (stereo not shown) | HH | cell growth or viability | CCK-8 | 0.5 µM | – | viability | 17.8% |
| CC(=NNC(=O)c1ccncc1)c1ccc(Nc2nnc(-c3ccc(Cl)cc3)c3ccccc23)cc1 | HepG2 | cell growth or viability | MTT | 0.312 µM | – | cell death | 64.7% |
| Nc1ncnc2c1c(/C=C/C(=O)N1CCOCC1)nn2CC1CCCC1 | OE33 | cell growth or viability | resazurin | – | 5 days | EC50 | > 30 µM |
| CC(C)(C)c1cnc(CSc2cnc(NC(=O)C3CCN(C(=O)COCCOCCSc4cccc5c4C(=O)N(C4CCC(=O)NC4=O)C5=O)CC3)s2)o1 (stereo not shown) | HH | cell growth or viability | CCK-8 | 1 µM | – | viability | 7.67% |
| CC(=O)c1nn(-c2ccc(C)cc2)/c(=N/N=C(\C)c2ccc(NC(=O)c3ccccc3)cc2)s1 | HepG2 | cell growth or viability | MTT | 0.625 µM | – | viability | 5.4% |
| CNc1ncc2c(/C=C/C(=O)N3CCCC3)nn(CC3CCCC3)c2n1 | OE33 | cell growth or viability | resazurin | – | 5 days | EC50 | > 30 µM |
| CC(=NNC(=S)Nc1ccccc1)c1ccc(Nc2nnc(-c3ccc(Cl)cc3)c3ccccc23)cc1 | HepG2 | cell growth or viability | MTT | 1.25 µM | – | cell death | 50% |
| CNc1ncc2c(/C=C/C(=O)N3CCC(OC)CC3)nn(CC3CCCC3)c2n1 | OE33 | cell growth or viability | resazurin | – | 5 days | EC50 | 6.72 µM |
| O=C(Nc1ccc([N+](=O)[O-])cc1)Nc1ccc(C(F)(F)F)cc1 | LAD2 | degranulation | – | – | – | IC50 | 170 nM |
